# Source: PubChem BioAssay
# The source made the active and inactive calls.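 How the source made its calls, unless noted: active means fluorescence slope higher than the sample average by over 3 SD (cut at about -0.22 in these data, passing the limit was not always enough); inactive means the rest.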
# Key:
# [1] = inhibitors of TNFa-induced NFkB p65 translocation, primary screen, imaging, HUVEC, MLSMR starter and 10KST1 sets (AID 438;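 active means inhibition above 20% together with a positive visual image hit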;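 further: compound added about 3h40 before a 20 min TNFalpha stimulation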;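 on inhibition: signal is the nuclear over cytoplasmic p65 intensity ratio per well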); details: HUVEC TNFa-induced p65 nuclear translocation; cell count: measured here: nuclei count (cytotoxicity indicator), at 2.08 µM; inhibition: at 2 µM, stronger effect = higher value, 0% TNFa-plus-vehicle, 100% no-TNFa wells
# [2] = endothelial E-selectin expression blockers – imaging, HUVEC, immunofluorescence, MLSMR starter and 10KST1 sets, primary screen (AID 487;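 active means visually confirmed hit in the image check and inhibition above 20%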;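 on inhibition: signal is fraction of cell area covered by stained E-selectin grains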;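 on nuclei count: 100% = median nuclei count of all wells on the same plate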); details: HUVEC TNFalpha-induced E-selectin immunofluorescence imaging, at 2 µM; inhibition: stronger effect = higher value; nuclei count: measured here: cell number, toxicity
# [3] = Primary imaging screen for DUSP6 inhibitors that restore phospho-Erk in transfected HeLa cells, chemical complementation (AID 609;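 active means compounds giving at least 50% inhibition in the cell-based MKP-3 phosphatase rescue imaging test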;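 on inhibition: phospho-Erk level distribution per well compared with pooled transfected vehicle control wells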); details: HeLa MKP-3 transfected, phospho-Erk imaging KS statistic, at 10 µM, cells stimulated with TPA for 15 min
# [4] = target: Dual specificity protein phosphatase 6 (Homo sapiens) (UniProt Q16828); assay: as above; details: HeLa MKP-3 transfected, phospho-Erk imaging KS statistic; at 10 µM; stronger effect = higher value; cells stimulated with TPA for 15 min
# Dual specificity protein phosphatase 6 (Homo sapiens), sequence (Q16828 whole entry, looked up): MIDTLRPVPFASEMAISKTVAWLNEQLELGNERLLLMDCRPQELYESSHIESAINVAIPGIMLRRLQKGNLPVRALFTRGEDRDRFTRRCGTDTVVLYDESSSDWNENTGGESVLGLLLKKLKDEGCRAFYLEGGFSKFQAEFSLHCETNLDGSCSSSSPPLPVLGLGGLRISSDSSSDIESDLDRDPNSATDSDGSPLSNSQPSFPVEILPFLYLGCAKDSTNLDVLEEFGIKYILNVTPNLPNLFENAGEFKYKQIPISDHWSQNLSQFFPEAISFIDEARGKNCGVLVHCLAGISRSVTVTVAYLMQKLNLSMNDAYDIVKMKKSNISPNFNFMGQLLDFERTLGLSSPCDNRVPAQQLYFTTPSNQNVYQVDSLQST
# [5] = target: Voltage-gated potassium channel subunit beta-2 (Rattus norvegicus) (UniProt P62483); assay: inhibitors of rat Kvbeta2 reductase activity – biochemical, NADPH fluorescence, primary screen (AID 622); details: recombinant KvBeta, 4-cyanobenzaldehyde reduction, at 10 µM, stronger effect = higher value;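 further: slope of raw intensity against log time taken from 70 to 1610 s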
# Voltage-gated potassium channel subunit beta-2 (Rattus norvegicus), sequence (P62483 whole entry, looked up): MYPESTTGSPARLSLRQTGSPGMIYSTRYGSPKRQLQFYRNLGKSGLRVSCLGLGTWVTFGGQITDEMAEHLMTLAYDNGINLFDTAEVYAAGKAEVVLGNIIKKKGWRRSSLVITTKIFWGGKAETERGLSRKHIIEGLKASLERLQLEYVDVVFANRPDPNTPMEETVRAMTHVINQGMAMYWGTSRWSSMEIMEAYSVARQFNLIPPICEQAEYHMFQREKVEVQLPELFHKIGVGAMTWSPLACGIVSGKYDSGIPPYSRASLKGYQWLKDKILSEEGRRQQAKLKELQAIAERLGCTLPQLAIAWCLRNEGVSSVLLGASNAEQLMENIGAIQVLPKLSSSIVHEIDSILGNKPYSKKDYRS
# [6] = target: Voltage-gated potassium channel subunit beta-2 (Rattus norvegicus) (UniProt P62483); assay: enhancers of rat Kvbeta2 NADPH turnover – biochemical, NADPH fluorescence, primary screen (AID 623;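 active means NADPH fluorescence slope more negative than the mean of all samples by about 3 SD, 99.7% confidence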;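 further: fluorescence intensity change per second fitted from 20 to 320 s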); details: Recombinant KvBeta, NADPH fluorescence decrease slope, 10 min; at 10 µM; stronger effect = lower value
# [7] = target: Alpha-2C adrenergic receptor (Homo sapiens) (UniProt P18825); assay: compounds altering alpha2C-coupled GIRK flux – cell-based, HEK293 alpha2C/GIRK1/2, thallium flux, primary screen (AID 624;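 active means fluorescence slope after compound addition differing from the mean of all screened samples at 99.7% confidence, in either direction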;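 further: slope of fluorescence ratio to pre-addition baseline per second over 15 to 24 s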); details: thallium flux BTC fluorescence, at 10 µM, actives lie on both sides
# Alpha-2C adrenergic receptor (Homo sapiens), sequence (P18825 whole entry, looked up): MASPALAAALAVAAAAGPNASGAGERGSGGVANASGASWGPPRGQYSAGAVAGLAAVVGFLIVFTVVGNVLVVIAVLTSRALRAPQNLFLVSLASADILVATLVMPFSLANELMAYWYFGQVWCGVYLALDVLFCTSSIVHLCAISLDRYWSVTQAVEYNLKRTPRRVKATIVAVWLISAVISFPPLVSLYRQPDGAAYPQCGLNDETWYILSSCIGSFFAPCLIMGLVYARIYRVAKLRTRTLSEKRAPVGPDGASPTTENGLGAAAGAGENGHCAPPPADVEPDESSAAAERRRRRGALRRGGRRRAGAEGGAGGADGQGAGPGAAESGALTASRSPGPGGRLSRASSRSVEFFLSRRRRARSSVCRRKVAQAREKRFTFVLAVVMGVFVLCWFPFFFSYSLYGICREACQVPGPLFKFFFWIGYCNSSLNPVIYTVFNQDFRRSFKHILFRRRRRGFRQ
# [8] = inhibitors of larval lipid processing in zebrafish, primary screen, whole organism, PED6 fluorescence, gall bladder and intestine (AID 686;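 active means a full or partial loss of lipid-probe fluorescence in the fish gall bladder, intestine or both, judged by eye; inactive means no fluorescence loss, or compound toxic to the fish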;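 further: larvae 5 to 7 days old with five fish per well; signal comes from phospholipase A2 cleavage of quenched PED6 carried via bile; overnight exposure to compound and PED6 before scoring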); details: Zebrafish larvae PED6 lipid processing, fluorescence scoring; screened at 20 µM (by protocol)
# Outline: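 Also added: quenched phospholipase substrate PED6, 100 nM final, ingested by larvae; System: zebrafish larvae, 5-7 d; Quantity: 5 larvae per well; Compound: 20 µM single dose; Schedule: overnight compound and PED6 incubation; Read-out: visual per-well fluorescence inhibition score; Measured by: By-eye fluorescence microscopy; Medium: E3.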
# [9] = loss of swimming-algae plug formation – whole organism, Chlamydomonas reinhardtii, WT vs cilia-less mutant, absorbance, 96-well, primary screen (AID 463189;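 active means inhibition at or above 50% relative to wild type and mutant plate controls; inactive means inhibition below 50%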;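 further: 0% = wild type cc124 cells in DMSO and 100% = ciliumless bld1 mutant cells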); details: Chlamydomonas reinhardtii gravitaxis, OD600 absorbance, 2 days; at 10 µM; stronger effect = higher value
# [10] = measured here: cell density z-score
# [11] = measured here: nuclear c-Myc green intensity z-score
# [12] = measured here: nuclear pErk red intensity z-score, stronger effect = higher value
SMILES,cell count [1],inhibition [1],inhibition [2],nuclei count [2],"z-score [3, 10]","z-score [3, 11]","z-score [3, 12]",inhibition [4],fluorescence slope [5],NADPH fluorescence slope [6],slope [7],outcome [8],inhibition [9]
Nc1nc(NC(=O)Cc2ccccc2)nn1-c1ccccc1,330,-5.8% (inactive),16% (inactive),153%,-1.12,1.13,0.973,9.42% (inactive),-0.381 (inactive),-0.000121 (inactive),0.00768 (inactive),inactive,14.3% (inactive)
CN(C)CCNc1nc(-c2ccco2)c2c(c1C#N)CC(C)(C)OC2,621,-14.2% (inactive),-15.8% (inactive),164%,-0.37,-0.517,0.864,1.48% (inactive),-0.34 (inactive),-5.5e-05 (inactive),0.00509 (inactive),inactive,17.6% (inactive)
c1ccc(OCc2nn3c(-c4ccco4)nnc3s2)cc1,654,3.2% (inactive),-139% (inactive),156%,2.72,-1.05,-0.302,11.9% (inactive),-0.417 (inactive),-0.000108 (inactive),0.00597 (inactive),inactive,7.84% (inactive)
O=C1c2ccccc2S(=O)(=O)N1CC(O)COc1ccc(Cl)cc1 (stereo not given),354,-14.1% (inactive),-291% (inactive),97%,0.633,0.437,-1.99,1.75% (inactive),-0.439 (inactive),-8.9e-06 (inactive),0.00476 (inactive),inactive,1.18% (inactive)
CSc1nnc(C)c(=O)[nH]1,627,3.2% (inactive),-23.8% (inactive),149%,0.361,-1.1,-0.0421,-1.12% (inactive),-0.463 (inactive),-0.000266 (inactive),0.00552 (inactive),inactive,6% (inactive)
O=C(c1ccccc1)C(CCC(CN1CCOCC1)C(=O)c1ccccc1)CN1CCOCC1 (stereo not given),588,-0.1% (inactive),-9.4% (inactive),109%,0.046,-0.626,1.7,1.75% (inactive),-0.59 (inactive),-1.8e-05 (inactive),0.00635 (inactive),inactive,24.8% (inactive)
C=CCNc1nc(-c2ccc(O)c(C(N)=O)c2)cs1,651,-7.7% (inactive),-37.4% (inactive),154%,1.4,-1.92,0.332,7.48% (inactive),-0.465 (inactive),-0.000295 (inactive),0.00459 (inactive),inactive,22.9% (inactive)
Fc1ccccc1/C=N/n1cnnc1,540,-6.3% (inactive),-60.4% (inactive),172%,0.728,-0.356,0.425,4.25% (inactive),-0.297 (inactive),-6.2e-06 (inactive),0.00552 (inactive),inactive,5.22% (inactive)
Cc1cc(C(F)(F)F)c(C#N)c(SCC(=O)NC2CC2)n1,541,-11.5% (inactive),2.6% (inactive),99.8%,1.52,-0.242,-0.534,15.5% (inactive),-0.514 (inactive),-3.6e-05 (inactive),0.0063 (inactive),inactive,7.84% (inactive)
Cc1ccccc1-c1nn2c(-c3ccccc3)nnc2s1,590,-20% (inactive),-150% (inactive),149%,0.229,-1.66,0.142,-2.47% (inactive),-0.451 (inactive),-6e-05 (inactive),0.00655 (inactive),inactive,92.9% (active)
CC(C)c1cc(NCCN2CCOCC2)n2c(nc3ccccc32)c1C#N,530,-16.7% (inactive),-13.5% (inactive),100%,0.71,0.53,-0.442,10.1% (inactive),-0.493 (inactive),-8.7e-06 (inactive),0.00455 (inactive),inactive,-6.96% (inactive)
O=c1[nH]c(CN2CCCCC2)nc2c1C1(CCCC1)Cc1ccccc1-2,414,-0.5% (inactive),-29.1% (inactive),101%,0.73,-0.701,-0.0539,-1.12% (inactive),-0.233 (inactive),-8.8e-06 (inactive),0.00603 (inactive),inactive,-2.89% (inactive)
CC1(C)Cc2c(C#N)c(NCCN3CCOCC3)nc(-c3ccco3)c2CO1,579,-8.4% (inactive),-62.4% (inactive),149%,0.114,1.74,-1.62,26.5% (inactive),-0.295 (inactive),-3e-06 (inactive),0.00581 (inactive),inactive,34% (inactive)
CC1(C)Cc2c(C#N)c(NCc3ccco3)nc(-c3ccco3)c2CO1,598,3.9% (inactive),-12.9% (inactive),178%,0.978,-1.81,0.89,-6.86% (inactive),-0.29 (inactive),-9.7e-06 (inactive),0.00397 (inactive),active; weak signal in gallbladder and intestine,53.9% (active)
COc1nc(N(C)S(=O)(=O)c2ccc(C)cc2)nc(C)c1Cl,587,-20% (inactive),-69% (inactive),177%,-0.267,-0.856,1.29,7.73% (inactive),-0.362 (inactive),-1.7e-05 (inactive),0.00412 (inactive),inactive,-4.99% (inactive)
COc1ccc(C(C)=O)cc1CSCCC(=O)O,513,-1.6% (inactive),-82.1% (inactive),175%,1.45,-1.72,-4.2,-5.26% (inactive),-0.349 (inactive),1.8e-05 (inactive),0.00434 (inactive),inactive,0.764% (inactive)
c1ccc(-c2nn3c(C4CCCCC4)nnc3s2)cc1,527,-1.4% (inactive),-81.3% (inactive),142%,-0.66,0.347,1.15,-18.6% (inactive),-0.435 (inactive),-8.4e-05 (inactive),0.00411 (inactive),inactive,6.49% (inactive)
CC1(C)C/C(=C(/C#N)C(N)=O)CCO1,575,-11.9% (inactive),-42.1% (inactive),110%,0.299,1.82,-0.278,-8.95% (inactive),-0.392 (inactive),4.5e-06 (inactive),0.00848 (inactive),inactive,-18.4% (inactive)
COC(=O)c1ccc(OC(=O)c2ccc(OC)c(OC)c2)c(OC)c1,601,-0.3% (inactive),2.2% (inactive),142%,0.251,-0.0242,-0.151,11.4% (inactive),-0.491 (inactive),-0.000121 (inactive),0.00612 (inactive),inactive,1.14% (inactive)
C=C(C)CSC1=C(C#N)C(c2ccsc2)CC(=O)N1 (stereo not given),486,-5% (inactive),8.3% (inactive),121%,-1,-0.892,0.991,-5.89% (inactive),-0.512 (inactive),-6.2e-05 (inactive),0.00453 (inactive),inactive,13% (inactive)
CCOC(=O)COn1c(=O)c(-c2ccco2)[n+]([O-])c2ccccc21,534,1.6% (inactive),3.6% (inactive),130%,2.03,1.19,-0.23,8.76% (inactive),-0.283 (inactive),-1.2e-05 (inactive),0.00422 (inactive),inactive,34.2% (inactive)
CC(C)(C)OC(=O)NCCC(=O)Oc1ccc2ccc(=O)oc2c1,499,-1.3% (inactive),-209% (inactive),185%,0.0263,0.375,0.541,-11% (inactive),-0.362 (inactive),-2.1e-05 (inactive),0.00495 (inactive),inactive,16.5% (inactive)
O=C(Nc1ccc2c(c1)OCO2)c1cc2n(n1)C(C(F)(F)F)CC(c1ccccc1)N2 (stereo not given),415,-5.8% (inactive),33.8% (inactive),65.6%,-0.336,0.972,-0.0303,7.48% (inactive),-0.544 (inactive),-7.9e-05 (inactive),0.00462 (inactive),inactive,-16.3% (inactive)
O=C(c1ccccc1F)N1CCC(N2CCCCCC2)CC1,332,-3.1% (inactive),-138% (inactive),95.6%,0.261,-1.02,-0.289,15.1% (inactive),-0.493 (inactive),-1.4e-05 (inactive),0.00789 (inactive),inactive,50.6% (active)
CCOC(=O)c1c(CN2CCCCC2)oc2ccc(OC)cc12,344,-9.3% (inactive),-46.9% (inactive),142%,0.114,0.591,0.702,-7.01% (inactive),-0.416 (inactive),-0.000135 (inactive),0.00729 (inactive),inactive,4.54% (inactive)
